# Screens as filed in PubChem.
# CCR6 antagonist = blocks CCL20-driven beta-arrestin recruitment at human CCR6; CHO-K1 CCR6 PathHunter beta-arrestin, luminescence, CCL20-stimulated; inhibition, % at 20 µM; AID 493098; hit rate 0.49% among 340,000;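 active means compounds whose inhibition of the agonist-driven luminescence signal at 20 µM reaches about 50%, limit read from the data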;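 further: cells stimulated with CCL20 at 14 nM final; plate controls were DMSO with CCL20 for no effect and DMSO without agonist for full effect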
# Target sequence (P51684 whole entry, looked up): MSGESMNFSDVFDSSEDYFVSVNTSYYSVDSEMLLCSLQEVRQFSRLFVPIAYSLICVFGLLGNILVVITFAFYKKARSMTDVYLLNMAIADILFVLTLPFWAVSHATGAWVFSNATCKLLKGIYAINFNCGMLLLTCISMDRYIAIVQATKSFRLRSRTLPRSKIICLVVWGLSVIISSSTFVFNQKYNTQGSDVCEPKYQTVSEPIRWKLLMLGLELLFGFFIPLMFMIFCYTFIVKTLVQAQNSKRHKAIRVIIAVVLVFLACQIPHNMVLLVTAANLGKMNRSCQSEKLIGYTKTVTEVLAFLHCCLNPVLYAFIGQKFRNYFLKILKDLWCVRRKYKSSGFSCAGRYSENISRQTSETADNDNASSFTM
# CXCR6 block = inhibitors of human CXCR6 receptor; AID 602244; CHO-K1 PathHunter CXCR6 beta-arrestin, luminescence; hit rate 0.36% among 360,000; inhibition, % at 20 µM; in the data active means inhibition above about 34%, passing the limit was not always enough;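 further: antagonist mode with CXCL16 agonist at 10 nM final; 0% = 10 nM CXCL16 with DMSO and 100% = unstimulated wells without agonist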
# APJ ag = agonists of human APJ apelin receptor; P35414; activation, % at 20 µM; AID 2520; CHO-K1 APJ PathHunter beta-arrestin, luminescence; 0% DMSO wells, 100% apelin; hit rate 0.11% among 330,000;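 active means activation more than six SD over the plate average, tested at 20 µM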;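 further: 0% = DMSO alone and 100% = apelin-13 at 10 nM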
#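 assay system = CHO-K1 APJ beta-arrestin complementation cell line | input = cell density 1000 per well | dosing = compound 20 µM once, DMSO 1% | timing = compound 90 min 25 °C, reagent 1 h | measured by = luminescence from split beta-galactosidase complementation, Galacton Star/Emerald II substrate | read-out basis = APJ agonist activity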
# APJ antag = antagonists of human APJ apelin receptor; inhibition, % at 20 µM; AID 2521; hit rate 0.32% among 330,000; CHO-K1 APJ beta-arrestin complementation, luminescence; P35414;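 active means inhibition above about 40% at 20 µM, limit read from the data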;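 further: cells challenged with 10 nM apelin-13 agonist together with compound; plate controls were apelin-13 plus DMSO wells for no effect and DMSO wells lacking apelin-13 for full effect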
# EBI2 antag = blocks human EBI2 receptor beta-arrestin signaling. P32249. EBI2 beta-arrestin recruitment, luminescence, 7a,25-OHC stimulated. inhibition, % at 5 µM. hit rate 0.81% among 360,000; in the data active means inhibition above about 38%;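 further: enzyme fragment complementation signal reports receptor beta-arrestin coupling in cells; 0% = agonist plus DMSO wells and 100% = wells without agonist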
# Target sequence (P32249 whole entry, looked up, the tested form may be a part): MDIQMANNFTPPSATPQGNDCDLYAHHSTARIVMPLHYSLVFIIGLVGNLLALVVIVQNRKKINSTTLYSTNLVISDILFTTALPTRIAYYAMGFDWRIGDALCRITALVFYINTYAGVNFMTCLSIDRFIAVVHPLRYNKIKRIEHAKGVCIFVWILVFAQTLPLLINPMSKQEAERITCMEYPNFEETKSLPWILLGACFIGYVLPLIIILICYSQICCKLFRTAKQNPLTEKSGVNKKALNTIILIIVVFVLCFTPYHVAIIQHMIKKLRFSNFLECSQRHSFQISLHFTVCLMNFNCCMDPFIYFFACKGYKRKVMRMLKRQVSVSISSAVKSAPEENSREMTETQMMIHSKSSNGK
# EBI2 conf = confirmation of human EBI2 receptor antagonists | shares compounds with EBI2 antag | EBI2 beta-arrestin luminescence, 7a,25-OHC antagonism | inhibition, % at 5 µM | hit rate 29% among 2,400 | AID 651997;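 active means inhibition of at least 50%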
# EBI2 agonist = EBI2 agonism counter-screen; activation, % at 5 µM; 2,400 tested, under 10 active; shares compounds with EBI2 antag; AID 652000; EBI2-expressing cells, agonist mode, luminescence, 60 min; 0% vehicle, 100% 7α,25-dihydroxycholesterol control;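 active means activation of at least 50%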
# bGal cs = inhibits E. coli beta-galactosidase, counter-screen for EBI2 antagonists | hit rate 1% among 2,400 | inhibition, % at 5 µM | shares compounds with EBI2 antag | purified beta-galactosidase, luminescent Galacton Star, 15 min;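 active means replicate-average signal at least 3 plate SD below neutral wells, shown as high inhibition, flagging enzyme-inhibiting false positives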;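 further: 0% = DMSO wells with enzyme and 100% = wells lacking enzyme; higher means stronger loss of beta-gal luminescence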
# * hit, by the source's call; nt = no result shown. In the library only some 1.5% were active in any assay of this set; here they are far more common.
SMILES,CCR6 antagonist,CXCR6 block,APJ ag,APJ antag,EBI2 antag,EBI2 conf,EBI2 agonist,bGal cs
COc1ccccc1N1CCN(S(=O)(=O)CCNC(=O)COc2ccccc2)CC1,nt,-10.1,nt,nt,68.5*,48.1,0.1,6.8
Cc1[nH]c2ccc(C(=O)N3CCN(c4ccc(F)cc4)CC3)cc2c1C,-4.6,0.7,-3.6,-27.2,78.1*,72.2*,0.6,10.8
COc1ccc(N2C(=O)C3CC(C)=C(C)CC3C2=O)c(OC)c1 (configuration not stated),9.0,2.4,-4.8,5.5,-1.9,nt,nt,nt
O=C(Nc1cccc([N+](=O)[O-])c1)c1cc2ccccc2cc1O,26.1,2.7,7.3,-15.8,-3.0,nt,nt,nt
Cc1ccc(CNC(=O)C2CCN(S(=O)(=O)c3cccnc3)CC2)cc1,7.0,-3.0,-5.8,11.7,52.4*,43.8,2.1,5.2
Cc1nnc(NC(=O)CSc2nc3ccccc3o2)s1,-8.5,9.2,-2.1,-0.9,-1.9,nt,nt,nt
O=C(NCc1ccc(F)cc1)C1CCCN(C(=O)Nc2ccccc2)C1 (configuration not stated),-6.5,-2.0,0.9,-1.8,50.3*,18.5,0.4,5.6
CCOC(=O)N1CCN(C(=O)c2cc3c(=O)[nH]c4ccccc4c3s2)CC1,3.0,-7.0,2.3,-6.4,77.0*,70.0*,-0.5,6.0
O=C(NCc1ccc(Cl)cc1)C1CCN(C(=O)c2ccc(Cl)cc2)CC1,19.3,7.0,0.0,-18.7,44.8*,25.6,-0.5,10.6
CCCS(=O)(=O)NC(=O)C1(C)CCN(C(=O)c2cc(-c3cccs3)oc2C)C1 (configuration not stated),nt,1.3,nt,nt,1.8,nt,nt,nt
Cc1ccccc1Cn1nnc(C(=O)Nc2cccc(C)c2C)c1N,-1.1,-10.5,-0.8,-12.5,43.1*,17.7,1.0,2.0
COc1ccccc1N1CCN(C(=O)c2oc3ccc(Br)cc3c2C)CC1,-4.0,-6.8,-2.5,-2.3,75.2*,44.9,2.2,0.1
OC(COc1ccccc1)CN1CCN(C(c2ccccc2)c2ccccc2)CC1 (configuration not stated),3.9,5.4,0.3,-0.8,59.5*,22.0,-0.4,-7.9
COc1cc(NC(=O)CSCc2cnn(-c3ccccc3)c2-n2cccc2)cc(OC)c1,23.1,0.0,-0.8,6.7,37.3*,13.7,-1.7,-12.7
Cc1ccc(NC(=O)N2CCN(C/C=C/c3ccccc3)CC2)cc1,5.1,0.8,0.8,-1.7,44.9*,17.2,1.6,3.7
Cc1cccc(C2=NNC(=O)C(c3ccc(Cl)cc3)C2)c1 (configuration not stated),-2.4,-1.6,-3.0,16.0,23.5,nt,nt,nt
COc1ccc(-c2c(C#N)c(N)nc3sc(C(=O)c4ccccc4)c(N)c23)cc1,21.8,5.1,nt,nt,48.8*,42.5,-1.4,-7.6
COc1ccc(N2CCN(C(=O)c3cc4c(s3)-c3ccccc3OC4)CC2)cc1,12.7,-9.5,-3.3,7.5,80.0*,67.1*,-0.5,-8.1
CCn1c(C)cs/c1=N\S(=O)(=O)c1ccccc1,-14.0,-7.9,-2.1,5.0,1.2,nt,nt,nt
O=C(CN1CCN(S(=O)(=O)c2cccc(Br)c2)CC1)NCCc1cccs1,12.1,-9.5,-3.8,5.8,38.8*,18.7,0.0,5.8
Cc1cccc(C)c1-n1nnnc1C(C1CC1)N1CCN(C/C=C/c2ccccc2)CC1 (configuration not stated),nt,11.4,nt,nt,44.2*,18.2,-1.3,0.5
CSc1ccc(/C=N/NC(=O)CN2CCN(Cc3ccc(C)cc3)CC2)cc1,6.7,-8.1,-2.2,11.7,44.8*,36.1,1.4,6.3
CCCS(=O)(=O)c1ncc(Cl)c(C(=O)Nc2ccc(S(=O)(=O)Nc3ncccn3)cc2)n1,-4.7,-4.8,-2.7,8.5,-8.7,nt,nt,nt
Cc1cc2nc(-c3ccccc3)c(Cc3ccccc3)n2c(C)c1Br,nt,-1.6,nt,nt,-5.2,nt,nt,nt
O=C(Nc1ccc(O)cc1)c1ccc2c(c1)C(=O)N(Cc1ccccc1)C2=O,-1.0,-8.2,1.2,-24.0,56.8*,21.5,1.0,9.2
SMILES,CCR6 antagonist,CXCR6 block,APJ ag,APJ antag,EBI2 antag,EBI2 conf,EBI2 agonist,bGal cs
CCN(CC)C(=O)C1=C(C)N(CCCN2CCCC2=O)C(=O)C(CC(=O)NCCN2CCOCC2)C1 (configuration not stated),nt,-0.4,nt,nt,-1.8,nt,nt,nt
O=C(COc1ccc(Br)cc1)N1CCOCC1,-6.7,5.8,-4.8,7.1,17.7,nt,nt,nt
CC1(C(=O)NCc2ccccc2)CSCC(=O)N1CC(F)(F)F (configuration not stated),nt,nt,nt,nt,-2.7,nt,nt,nt
N#Cc1ccc(-c2nc3c4ccccc4ccn3c2Cc2cccc(Cl)c2)cc1,nt,-11.6,nt,nt,24.7,nt,nt,nt
COc1ccc(OCc2nc3c4c(ncn3n2)-c2ccccc2CC42CCCC2)cc1,17.7,-2.1,-1.9,-21.3,55.4*,18.6,2.6,5.7
COc1cc(NCC2COc3c(ccc(OC)c3OC)C2=O)c([N+](=O)[O-])cc1OC (configuration not stated),nt,-1.4,nt,nt,3.5,nt,nt,nt
O=C(c1cc2cc(Cl)ccc2[nH]1)N1CCN(c2ccccn2)CC1,-7.1,-5.8,-1.7,11.5,80.1*,67.0*,-2.2,-8.4
[O-][n+]1cc(Cl)cc(Cl)c1,nt,-1.9,nt,nt,-4.5,nt,nt,nt
Cc1cccc(C)c1NC(=O)C(c1ccccc1)N1CCC(Cc2ccccc2)CC1 (configuration not stated),nt,6.3,nt,nt,7.0,nt,nt,nt
COc1ccc(/C=C2\SC(c3ccc(C)cc3)=NC2=O)cc1OC,8.4,7.6,3.2,-11.4,-4.0,nt,nt,nt
Cc1ccccc1-c1cc2nc(NCCN3CCCC3)n(C)c(=O)c2s1,nt,-6.8,nt,nt,-10.0,nt,nt,nt
O=C1C=CC(O)C2(CO)OC12 (configuration not stated),nt,3.3,nt,nt,0.1,nt,nt,nt
CSc1ccc(CN(C)C(=O)c2cc(=O)c3ccccc3o2)cc1,19.0,-1.6,-3.3,13.9,77.8*,59.7*,-1.5,-14.3
CCc1nc2c(OCCc3cccc(OC)c3)cccn2c1N(C=O)Cc1ccc(OC)cc1,nt,9.3,nt,nt,0.1,nt,nt,nt
COc1cc(F)ccc1-c1csc(C(C)(O)c2ccc(F)c(F)c2)n1 (configuration not stated),nt,-4.5,nt,nt,16.4,nt,nt,nt
O=C(Nc1ccc2c(c1)OCCO2)C(c1cc2ccccc2o1)N1CCN(C/C=C/c2ccccc2)CC1 (configuration not stated),nt,-3.1,nt,nt,38.9*,6.7,-1.8,-6.3
CN(Cc1ccccc1)C(=O)COC(=O)c1cc(=O)c2ccccc2o1,3.1,1.8,-0.3,18.4,4.8,nt,nt,nt
